# Reference: ChEMBL document CHEMBL3352485 (J Med Chem, 2014)
# Experiments:
# Format in all cases: cell-based
# KiSS-1 receptor [1] = target: T1, KiSS-1 receptor (Homo sapiens, UniProt Q969F8); assay: Agonist activity at human KISS1R transfected in CHO cells assessed as intracellular calcium flux after 24 hrs by functional FLIPR assay
# In short: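 CHO cells stably expressing human KISS1R were seeded at 15 000 cells/mL, cultured 24 h, then loaded with fluo-3 for 1 h at 37 °C in HBSS/HEPES (pH 7.4) with probenecid and FBS. Cells were washed in HBSS with 2.5 mM probenecid. Peptides came from 1 mM DMSO stocks diluted in buffer containing probenecid, 0.2% BSA and 0.1% CHAPS. Fluorescence was recorded on FLIPR for 3 min; peak counts over 0–180 s gave agonist activity.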
# KiSS-1 receptor [2] = target: T2, KiSS-1 receptor (Rattus norvegicus, UniProt Q924U1); assay: Agonist activity at rat KISS1R transfected in CHO cells assessed as intracellular calcium flux after 24 hrs by functional FLIPR assay
# T2 sequence (Q924U1 whole entry): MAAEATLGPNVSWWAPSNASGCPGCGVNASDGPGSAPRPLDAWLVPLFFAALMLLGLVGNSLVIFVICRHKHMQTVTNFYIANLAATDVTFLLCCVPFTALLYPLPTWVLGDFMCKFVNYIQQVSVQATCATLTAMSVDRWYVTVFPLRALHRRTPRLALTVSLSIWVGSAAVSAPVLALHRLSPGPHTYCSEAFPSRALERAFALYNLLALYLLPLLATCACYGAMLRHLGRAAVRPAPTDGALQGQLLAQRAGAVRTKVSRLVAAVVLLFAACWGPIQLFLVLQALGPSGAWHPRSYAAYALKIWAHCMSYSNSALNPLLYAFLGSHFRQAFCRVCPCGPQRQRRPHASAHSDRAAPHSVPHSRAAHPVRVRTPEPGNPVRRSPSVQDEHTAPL
# KiSS-1 receptor [3] = target: T1, KiSS-1 receptor; assay: Displacement of radioligand from human KISS1R transfected in CHO cells
# In short: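 Binding used membrane fractions prepared from CHO cells expressing recombinant human KISS1R.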
# KiSS-1 receptor [4] = target: T2, KiSS-1 receptor; assay: Displacement of radioligand from rat KISS1R transfected in CHO cells
# T1 sequence (Q969F8 whole entry): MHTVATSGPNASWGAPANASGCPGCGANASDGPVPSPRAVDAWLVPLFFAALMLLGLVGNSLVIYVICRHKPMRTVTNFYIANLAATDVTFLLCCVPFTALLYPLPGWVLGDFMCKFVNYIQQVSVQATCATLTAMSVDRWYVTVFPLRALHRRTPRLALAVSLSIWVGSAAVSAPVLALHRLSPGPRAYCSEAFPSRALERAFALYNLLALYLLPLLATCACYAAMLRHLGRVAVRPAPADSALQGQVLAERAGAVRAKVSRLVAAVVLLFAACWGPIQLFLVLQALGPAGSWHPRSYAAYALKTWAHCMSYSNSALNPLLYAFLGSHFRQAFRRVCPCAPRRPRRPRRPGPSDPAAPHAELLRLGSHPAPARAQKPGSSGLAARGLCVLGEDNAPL
Compound,EC50 (KiSS-1 receptor [1]),EC50 (KiSS-1 receptor [2]),Ki (KiSS-1 receptor [3]),Ki (KiSS-1 receptor [4])
CNC(=N)NCCC[C@H](NC(=O)[C@H](CC(C)C)NC(=O)NNC(=O)[C@H](Cc1ccccc1)NC(=O)[C@H](CO)NC(=O)[C@H](C)NC(=O)[C@@H](Cc1c[nH]c2ccccc12)NC(=O)[C@H](N)Cc1ccc(O)cc1)C(=O)N[C@@H](Cc1c[nH]c2ccccc12)C(N)=O,0.49 nM,6.8 nM,,
CNC(=N)NCCC[C@H](NC(=O)[C@H](CC(C)C)NC(=O)NNC(=O)[C@H](Cc1ccccc1)NC(=O)[C@@H](NC(=O)[C@H](CC(N)=O)NC(=O)[C@@H](Cc1ccncc1)NC(=O)[C@H](N)Cc1ccc(O)cc1)C(C)(C)C)C(=O)N[C@@H](Cc1c[nH]c2ccccc12)C(N)=O,1.5 nM,22 nM,,
CNC(=N)NCCC[C@H](NC(=O)[C@H](CC(C)C)NC(=O)NNC(=O)[C@H](Cc1ccccc1)NC(=O)[C@@H](NC(=O)[C@H](CC(N)=O)NC(=O)[C@@H](Cc1ccncc1)NC(=O)[C@H](N)Cc1ccc(O)cc1)[C@@H](C)O)C(=O)N[C@@H](Cc1c[nH]c2ccccc12)C(N)=O,1.6 nM,5.7 nM,0.086 nM,
CNC(=N)NCCC[C@H](NC(=O)[C@H](CC(C)C)NC(=O)NNC(=O)[C@H](Cc1ccccc1)NC(=O)[C@H](CO)NC(=O)[C@@H](NC(=O)[C@@H](Cc1ccncc1)NC(=O)[C@H](N)Cc1ccc(O)cc1)[C@@H](C)O)C(=O)N[C@@H](Cc1c[nH]c2ccccc12)C(N)=O,1.3 nM,32 nM,,
CNC(=N)NCCC[C@H](NC(=O)[C@H](CC(C)C)NC(=O)NNC(=O)[C@H](Cc1ccccc1)NC(=O)[C@@H]1CC(O)CN1C(=O)[C@H](CC(N)=O)NC(=O)[C@@H](Cc1ccncc1)NC(=O)[C@H](N)Cc1ccc(O)cc1)C(=O)N[C@@H](Cc1c[nH]c2ccccc12)C(N)=O (stereo partly drawn),2.8 nM,95 nM,,

# Other lines, results leading:
EC50 (KiSS-1 receptor [1]),EC50 (KiSS-1 receptor [2]),Ki (KiSS-1 receptor [3]),Ki (KiSS-1 receptor [4]),Compound
0.82 nM,4.2 nM,0.034 nM,0.087 nM,CNC(=N)NCCC[C@H](NC(=O)[C@H](CC(C)C)NC(=O)NNC(=O)[C@H](Cc1ccccc1)NC(=O)[C@@H](NC(=O)[C@H](CC(N)=O)NC(=O)[C@@H](Cc1c[nH]c2ccccc12)NC(=O)[C@@H](Cc1ccc(O)cc1)NC(=O)C1CC1)[C@@H](C)O)C(=O)N[C@@H](Cc1c[nH]c2ccccc12)C(N)=O
0.96 nM,,0.035 nM,,CC(C)C[C@H](NC(=O)CNC(=O)[C@H](Cc1ccccc1)NC(=O)[C@H](CO)NC(=O)[C@H](CC(N)=O)NC(=O)[C@H](Cc1c[nH]c2ccccc12)NC(=O)[C@H](CC(N)=O)NC(=O)[C@@H](N)Cc1ccc(O)cc1)C(=O)N[C@@H](CCCNC(=N)N)C(=O)N[C@@H](Cc1ccccc1)C(N)=O [KISSPEPTIN-10]
4.4 nM,110 nM,,,CNC(=N)NCCC[C@H](NC(=O)[C@H](CC(C)C)NC(=O)NNC(=O)[C@H](Cc1ccccc1)NC(=O)[C@@H](NC(=O)[C@H](CC(N)=O)NC(=O)[C@@H](Cc1ccncc1)NC(=O)[C@H](N)Cc1ccc(O)cc1)c1ccccc1)C(=O)N[C@@H](Cc1c[nH]c2ccccc12)C(N)=O
0.59 nM,7.4 nM,,,CNC(=N)NCCC[C@H](NC(=O)[C@H](CC(C)C)NC(=O)NNC(=O)[C@H](Cc1ccccc1)NC(=O)[C@H](Cc1c[nH]c2ccccc12)NC(=O)[C@H](CC(N)=O)NC(=O)[C@@H](Cc1ccncc1)NC(=O)[C@H](N)Cc1ccc(O)cc1)C(=O)N[C@@H](Cc1c[nH]c2ccccc12)C(N)=O
0.63 nM,13 nM,,,CNC(=N)NCCC[C@H](NC(=O)[C@H](CC(C)C)NC(=O)NNC(=O)[C@H](Cc1ccccc1)NC(=O)[C@@H](NC(=O)[C@H](C)NC(=O)[C@@H](Cc1c[nH]c2ccccc12)NC(=O)[C@H](N)Cc1ccc(O)cc1)[C@@H](C)O)C(=O)N[C@@H](Cc1c[nH]c2ccccc12)C(N)=O
